Bioassay records (PubChem)
Rtt109 Vps75: blocks Candida albicans Rtt109/Vps75 acetyltransferase activity. 330,000 tested, 0.16% active. purified Rtt109/Vps75, ThioGlo CoA-SH fluorescence, 4 h. AID 540336. inhibition, % at 34.9 µM;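 active = inhibition of at least 50% in every replicate; inconclusive = best replicate reaches 50% inhibition but some replicates fall short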
FGF22 binding: binders of recombinant human FGF22 by thermal shift; SYPRO orange fluorescence; percent of sucrose octasulfate shift, DMSO zero; activity (Tm shift, normalised), % at 9.99 µM; 340,000 tested, 1.5% active; AID 651658;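 active = mean Tm shift, scaled 0 neutral to 100 positive control, at about 1.3% or above, every replicate too, limit read from the data; inconclusive = no clear call, values can overlap the other calls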
Efflux pump inh: antifungal efflux pump inhibition, Nile Red retention. S. cerevisiae Candida pump triplex. inhibition, % at 10 µM. 330,000 tested, 0.44% active. AID 485275;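 active = plate passing quality check with inhibition over a set limit, or well fluorescence over plate mean plus 4 SD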;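 note: Nile Red retained in pooled yeast measured as flow cytometry median fluorescence; higher means more Nile Red kept so more efflux inhibition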
ASAP1 GAP inh: inhibitors of human ASAP1 ArfGAP activity | AID 624377 | ASAP1-stimulated ARF1 GTP hydrolysis, GDP FP detection | inhibition, % at 16.5 µM | 360,000 tested, 0.19% active; in the data active = inhibition above about 25%
Target sequence (Q9ULH1 325-724 limits assumed): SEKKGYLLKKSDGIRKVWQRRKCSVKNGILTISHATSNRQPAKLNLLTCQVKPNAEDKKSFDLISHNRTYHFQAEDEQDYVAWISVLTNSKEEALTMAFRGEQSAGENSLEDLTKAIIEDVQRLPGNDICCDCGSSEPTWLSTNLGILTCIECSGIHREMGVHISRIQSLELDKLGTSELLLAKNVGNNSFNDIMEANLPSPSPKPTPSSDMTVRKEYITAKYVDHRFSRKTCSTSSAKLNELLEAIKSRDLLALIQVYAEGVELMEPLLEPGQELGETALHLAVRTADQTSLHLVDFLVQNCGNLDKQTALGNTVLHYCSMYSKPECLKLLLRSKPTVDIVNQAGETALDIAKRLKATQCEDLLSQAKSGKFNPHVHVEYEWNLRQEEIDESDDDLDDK
ARFGAP1 inhibitor: inhibits rat ARF GTPase activating protein 1 | Q62848 | Arfgap1-stimulated ARF1 GTP hydrolysis, GDP FP detection | 360,000 tested, 0.26% active | AID 651572 | inhibition, % at 16.5 µM;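 active = inhibition above a per-plate limit, mean inhibition of low control wells plus 3 SD, cut at about 25% in these data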
Target sequence (Q62848 1-136 limits assumed): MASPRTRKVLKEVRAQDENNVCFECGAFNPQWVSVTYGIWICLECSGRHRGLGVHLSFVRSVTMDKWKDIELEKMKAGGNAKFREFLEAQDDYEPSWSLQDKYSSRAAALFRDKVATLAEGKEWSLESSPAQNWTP
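System: truncated rat Arfgap1 GAP domain / Benchmarks: high control wells lacking Arfgap1, low control full reaction with DMSO / Times: compound-enzyme preincubation 20 min, reaction 120 min, detection 60 min, 25 °C / Repeats: one replicate per compound / Also added: human ARF1(Δ1-17)-GTP substrate / Measured by: Tracer-displacement fluorescence polarization with EDTA stop, 620/688 nm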
Numbers stand for hits; n = inactive; u = inconclusive; x = no result shown. Hits are enriched below; roughly 1.9% of the tested compounds scored in any of these assays.

SMILES	Rtt109 Vps75	FGF22 binding	Efflux pump inh	ASAP1 GAP inh	ARFGAP1 inhibitor
CNCc1sccc1C	n	43	n	n	n
O=C(c1cccnc1Cl)N1CCOCC1	n	43.6	n	n	n
OCCN(Cc1ccccc1)Cc1ncccc1O	n	43	x	n	n
C[C@H](CO)N1C[C@H](C)[C@@H](CN(C)Cc2ccc(C(=O)O)cc2)Oc2ccc(NC(=O)CCN3CCOCC3)cc2C1=O	x	n	x	x	x
O=C(COC(=O)c1cccc(S(=O)(=O)N2CCc3ccccc3C2)c1)NCc1ccco1	n	x	n	n	n
O=C(OCc1nc2ccccc2s1)c1cccs1	n	x	n	n	n
O=C(NN=Cc1cccc([N+](=O)[O-])c1)c1cc(-c2cccnc2)nc2ccccc12	n	n	n	n	n
COc1ccccc1Cc1c(-c2ccc(F)cc2)nc2ccc(Cl)cn12	x	n	x	n	n
CC(=O)c1cccc(S(=O)(=O)N2CCC(C(=O)O)CC2)c1	58.3	n	n	n	n
Cc1cccc(NC2=C/C(=N/S(=O)(=O)c3cccs3)c3ccccc3C2=O)c1	n	x	n	33	n
COC(=O)c1ccccc1S(=O)(=O)N1CCn2cccc2C1C (stereo unspecified)	n	43	n	n	n
COc1cccc(S(=O)(=O)N2CCCCN3[C@H](CO)[C@H](c4ccc(-c5cncnc5)cc4)[C@@H]3C2)c1	x	n	x	x	x
O=C(NCC1CCCO1)C(c1ccc(F)cc1)N(Cc1ccc2c(c1)OCO2)C(=O)c1ccc(CN2CCOCC2)o1 (stereo unspecified)	n	43	n	n	n
Nc1c(C(=O)NCCc2ccccc2)nnn1Cc1ccc(Br)cc1F	n	43	n	n	n
CCOC(=O)C(C)(C)N(Cc1cccc(C)c1)S(=O)(=O)c1ccc(Cl)c([N+](=O)[O-])c1	n	n	n	n	n
NC(N)=NCCCC(NC(=O)c1ccccc1)C(=O)Nc1ccc([N+](=O)[O-])cc1 (stereo unspecified)	n	n	n	n	n
COC(=O)C1=C(C)Nc2c(c(=O)n(C)c(=O)n2C)C1c1ccc(C)cc1 (stereo unspecified)	n	n	n	n	n
CCCCOc1ccc(C(=O)N/C(=C\c2cccc([N+](=O)[O-])c2)C(=O)OCCC)cc1	n	x	n	n	n
CCOC(=O)c1cc2ccccc2n1C1CCN(C)CC1	x	n	x	n	n
O=C1N=c2ccccc2=C1c1sc(=S)n(NC(=O)c2cccc(O)c2)c1O	n	16.7	x	n	n
COc1ccc(CCN2C(=S)NC3CC2(C)Oc2ccc([N+](=O)[O-])cc23)cc1OC (stereo unspecified)	x	x	n	n	n
CC(C)(C)c1ccc(C(=O)N2CCN(c3ncccn3)CC2)cc1	n	n	n	n	n
C[C@H]1CN([C@@H](C)CO)S(=O)(=O)c2ccc(-c3cccc(C#N)c3)cc2O[C@H]1CN(C)C(=O)Nc1cc(F)ccc1F	x	n	x	x	x
CCNC1(C#N)CCN(Cc2ccccc2)CC1	n	n	x	n	n
COc1ccccc1CC(NC(C)=O)C(=O)NC1CCN(C(=O)c2ccc([N+](=O)[O-])cc2)CC1 (stereo unspecified)	n	43.6	n	n	n
SMILES	Rtt109 Vps75	FGF22 binding	Efflux pump inh	ASAP1 GAP inh	ARFGAP1 inhibitor
O=C(C[C@@H]1CC[C@H]2[C@@H](COC[C@@H](O)CN2CC2CCOCC2)O1)NCC1CC1	x	n	x	x	x
CN(CCC#N)c1ccc(C=C(C#N)c2ccc(Br)cc2)cc1	x	44	x	n	n
O=C(CSc1cn[nH]n1)Nc1cccc(C(=O)O)c1	81	n	n	n	n
Cc1ccccc1NC(=O)Cc1nc(COC(=O)c2cc(Br)ccc2O)cs1	n	n	n	n	n
Cc1nnc(SCC(=O)N(C)C2CCCCC2)s1	n	44	n	n	n
O=C(NCc1nnc2c3ccccc3c(-c3ccccc3)nn12)c1ccccc1Cl	n	44.3	n	n	n
CCCC(=O)NC(c1ccc(OC)c(OC)c1)c1cc(Cl)c2cccnc2c1O (stereo unspecified)	n	43.3	n	n	n
CN1C(=O)C(CCC(N)=O)NC1=S (stereo unspecified)	n	n	n	n	n
O=C(Nc1nnc(-c2ccco2)o1)c1ccc(S(=O)(=O)N2CCCC2)cc1	n	43	n	n	n
COc1ccc(C(=O)C(CCC(CNC(C)(C)C)C(=O)c2ccc(OC)cc2)CNC(C)(C)C)cc1 (stereo unspecified)	62	x	n	n	n
CSc1ccccc1C(=O)C1CCCN(C(=O)c2csnn2)C1 (stereo unspecified)	n	43	n	n	n
N#CC(c1ccccn1)c1ncc(C(F)(F)F)cc1Cl (stereo unspecified)	n	43.4	n	n	n
Cc1cc([N+](=O)[O-])ccc1N1C(=O)c2ccc(C(=O)Nc3ccccc3C(=O)O)cc2C1=O	n	1.6	n	n	n
CCOc1ccccc1NC(=O)/C(C#N)=C/c1c(C)nn(-c2ccccc2)c1Cl	n	x	n	n	n
CC1=C(C(=O)OCC2CCCO2)C(c2coc3ccc(C)cc3c2=O)C2=C(CCCC2=O)N1 (stereo unspecified)	n	64.3	n	n	n
CS(=O)(=O)N1CCN(CCN2C(=O)c3cccc4cccc(c34)C2=O)CC1	n	45.2	n	n	n
Cn1cccc1Cc1nnc(SCC(=O)Nc2ccc(F)cc2)n1-c1ccc(F)cc1	n	n	n	n	n
COc1cc(N2C(=O)c3ccccc3C2=O)c(Cl)cc1C(=O)OCC(=O)N(C)C	n	43.1	n	n	n
COc1ccccc1N(CC(=O)N(CC(C)C)CC(C)C)S(=O)(=O)c1cccs1	n	42.9	n	n	n
Cc1ccc(C(=O)CCC(=O)NN2C(=O)NC3(CCCCC3)C2=O)cc1	n	n	n	n	n
COc1cccc(-c2ccccc2[C@@H]2[C@H](C#N)N(C(=O)c3ccccn3)[C@H]2CO)c1	x	n	x	x	x
COc1ccccc1NC(=S)N(CCCN(C)C)Cc1cc2cc3c(cc2[nH]c1=O)OCO3	n	44	n	n	n
Cn1c(=O)c2cc(NC(=S)NCc3ccccc3F)ccc2n1Cc1cccc(C(F)(F)F)c1	x	3.9	x	n	n
CN(C(=O)CCN1CCCO1)C1CCCN(Cc2ccccc2F)C1 (stereo unspecified)	n	n	n	n	n
Cc1ccc(CNC(=O)C(=O)NCC2OCCN2S(=O)(=O)c2ccc(C)cc2)cc1 (stereo unspecified)	n	n	n	n	n
SMILES	Rtt109 Vps75	FGF22 binding	Efflux pump inh	ASAP1 GAP inh	ARFGAP1 inhibitor
O=C(CNC(=O)Cc1ccccc1)NCc1cccs1	n	n	n	n	n
COc1cccc(N/C(N)=N/c2nc(C)cc(=O)[nH]2)c1	n	x	n	x	x
CC1=C(C)/C(=N\OS(=O)(=O)c2ccccc2)C=CC1=O	147	x	n	x	x
CC(=O)N(Cc1ccccc1)Cc1nc2sc(C)c(C)c2c(=O)[nH]1	n	43.6	n	n	n
O=C(Nc1ccc(-c2nc3ccccc3[nH]2)cc1)C1CCCO1 (stereo unspecified)	n	8.6	n	n	n
COCCOC(=O)/C(=C/c1ccc(OC(=O)c2ccccc2)cc1)C(C)=O	n	x	n	x	x
COc1ccc(/C=C/c2c([N+](=O)[O-])c(=O)n(C)c(=O)n2C)cc1	n	43	n	n	n
COc1ccccc1Cn1c(C)c(C(=O)NCc2ccco2)sc1=O	x	n	x	n	n
FC(F)(F)c1cccc(Cc2noc(CN(Cc3ccccn3)CC3CCCO3)n2)c1 (stereo unspecified)	n	n	n	n	n
